According to ChEMBL document CHEMBL1124864, “Synthesis and biological evaluation of new antimuscarinic compounds with amidine basic centers. A useful bioisosteric replacement of classical cationic heads” (J Med Chem, 1990):

Columns and labels:
Cavia porcellus [1] = organism: Cavia porcellus; assay: In vitro functional studies in guinea pig left atrium; settings: Cardiac atrium
[2] = molecular target: T1, Muscarinic acetylcholine receptor M2 (Rattus norvegicus, UniProt P10980); assay: In vitro receptor binding against Muscarinic acetylcholine receptor M2 in rat heart was determined using [3H]NMS
T1 sequence (P10980 whole entry): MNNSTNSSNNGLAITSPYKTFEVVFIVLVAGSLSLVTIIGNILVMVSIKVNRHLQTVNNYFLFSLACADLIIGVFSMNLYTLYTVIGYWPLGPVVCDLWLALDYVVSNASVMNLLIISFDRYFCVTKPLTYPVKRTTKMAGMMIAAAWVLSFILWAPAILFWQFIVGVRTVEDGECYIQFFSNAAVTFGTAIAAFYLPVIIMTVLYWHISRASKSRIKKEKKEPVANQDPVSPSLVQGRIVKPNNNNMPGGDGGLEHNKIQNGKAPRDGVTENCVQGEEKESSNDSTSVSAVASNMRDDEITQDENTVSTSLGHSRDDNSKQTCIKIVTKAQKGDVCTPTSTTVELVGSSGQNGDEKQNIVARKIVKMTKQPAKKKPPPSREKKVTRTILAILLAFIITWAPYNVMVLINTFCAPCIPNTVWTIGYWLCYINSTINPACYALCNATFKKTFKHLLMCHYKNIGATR

Rattus norvegicus [3] = assay: […] activity against carbachol-induced colonic spasms in rat (iv); assay type: functional
Method in brief: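 Compounds given iv 2 min before each spasmogen dose. Percent inhibition of pretreatment contractions; ED50 with 95% confidence limits from linear regression of log dose-response curves.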

[4] = molecular target: Muscarinic acetylcholine receptor M3 (Rattus norvegicus, UniProt P08483); assay: In vitro receptor binding against Muscarinic acetylcholine receptor M3 in rat submandibular gland was determined using [3H]NMS
Rattus norvegicus [5] = assay: In vivo activity against oxotremorine induced tremors in rat (iv)
Rattus norvegicus [6] = assay: In vivo activity against oxotremorine induced salivation in rat (iv)
Cavia porcellus [7] = organism: Cavia porcellus; assay: In vitro functional studies in guinea pig ileum
[8] = molecular target: T2, Muscarinic acetylcholine receptor M1 (Rattus norvegicus, UniProt P08482); assay: In vitro receptor binding against Muscarinic acetylcholine receptor M1 in rat cerebral cortex was determined using [3H]pirenzepine; assay type: tissue-based
T2 sequence (P08482 whole entry): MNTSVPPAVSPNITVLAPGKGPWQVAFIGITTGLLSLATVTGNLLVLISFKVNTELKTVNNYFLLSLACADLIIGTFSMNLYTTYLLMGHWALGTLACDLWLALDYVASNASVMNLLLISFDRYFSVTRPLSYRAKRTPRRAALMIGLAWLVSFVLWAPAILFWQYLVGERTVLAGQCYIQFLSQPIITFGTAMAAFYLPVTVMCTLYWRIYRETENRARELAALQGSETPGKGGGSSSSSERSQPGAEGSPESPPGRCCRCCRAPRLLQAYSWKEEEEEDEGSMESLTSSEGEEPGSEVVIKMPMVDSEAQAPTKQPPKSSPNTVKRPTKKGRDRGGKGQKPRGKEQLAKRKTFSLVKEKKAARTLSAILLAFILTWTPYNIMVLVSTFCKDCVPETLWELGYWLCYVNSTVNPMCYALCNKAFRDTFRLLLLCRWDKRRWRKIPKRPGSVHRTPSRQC
Method in brief: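 Rat cortex, heart or submandibular gland homogenates in Na+-Mg2+-HEPES pH 7.4, incubated 45 min at 30 °C with radioligand plus varying cold ligand. Separated by centrifugation, pellets washed and counted, in triplicate. KD from IC50 by nonlinear regression with Cheng–Prusoff correction; Hill slopes by linear regression.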

[9] = pKa value was determined; assay type: physicochemical
Method in brief: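 Macroscopic pKa measured by potentiometric titration in water containing a few milliliters of methanol, with a glass electrode.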

Muscarinic acetylcholine receptor M3, sequence (P08483 whole entry): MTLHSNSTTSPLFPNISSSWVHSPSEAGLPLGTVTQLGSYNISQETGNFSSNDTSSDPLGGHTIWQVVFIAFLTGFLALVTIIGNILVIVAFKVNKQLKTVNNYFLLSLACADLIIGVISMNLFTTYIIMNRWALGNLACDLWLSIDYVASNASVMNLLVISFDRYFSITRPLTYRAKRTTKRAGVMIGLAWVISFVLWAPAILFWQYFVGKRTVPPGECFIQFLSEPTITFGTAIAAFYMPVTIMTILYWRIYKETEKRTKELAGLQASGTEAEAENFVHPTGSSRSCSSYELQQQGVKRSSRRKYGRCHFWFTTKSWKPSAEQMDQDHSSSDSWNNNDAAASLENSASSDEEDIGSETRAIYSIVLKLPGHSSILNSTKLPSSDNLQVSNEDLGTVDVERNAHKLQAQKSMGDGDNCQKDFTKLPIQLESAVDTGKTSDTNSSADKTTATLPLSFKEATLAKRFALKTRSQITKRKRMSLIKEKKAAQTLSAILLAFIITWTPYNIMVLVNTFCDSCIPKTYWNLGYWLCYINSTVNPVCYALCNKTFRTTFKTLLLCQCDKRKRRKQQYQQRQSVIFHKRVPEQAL

SMILES: CCCC[N+]1(C)C2CC(OC(=O)C(CO)c3ccccc3)CC1C1OC12.[Br-] (centres undefined)
- Kb (Cavia porcellus [1]): 58.4 nM
- Kd [2]: 220 nM
- ED50 (Rattus norvegicus [3]): 52.9 µg/kg
- Kd [4]: 220 nM
- ED50 (Rattus norvegicus [5]): > 3000 µg/kg
- ED50 (Rattus norvegicus [6]): 385 µg/kg
- Kb (Cavia porcellus [7]): 56.3 nM
- Kd [8]: 300 nM

SMILES: C[N+]1(C)C2CC(OC(=O)C(CO)c3ccccc3)CC1C1OC12 (centres undefined)
- Kb (Cavia porcellus [1]): 0.38 nM
- Kb (Cavia porcellus [7]): 0.17 nM

SMILES: O=C(O[C@@H]1C[C@@H]2N[C@H](C1)[C@@H]1O[C@@H]12)[C@H](CO)c1ccccc1
- pKa [9]: 7.09

SMILES: CC(=N)N1C2CC(OC(=O)C(CO)c3ccccc3)CC1C1OC12.Cl (centres undefined)
- Kb (Cavia porcellus [1]): 5.02 nM
- Kd [2]: 6.7 nM
- ED50 (Rattus norvegicus [3]): 3.9 µg/kg
- Kd [4]: 3.5 nM
- pKa [9]: 10.7
- ED50 (Rattus norvegicus [5]): 1700 µg/kg
- ED50 (Rattus norvegicus [6]): 4.1 µg/kg
- Kb (Cavia porcellus [7]): 1.55 nM
- Kd [8]: 3.4 nM

SMILES: Cl.N=CN1C2CC(OC(=O)C(CO)c3ccccc3)CC1C1OC12 (centres undefined)
- Kb (Cavia porcellus [1]): 6.55 nM
- Kd [2]: 10 nM
- ED50 (Rattus norvegicus [3]): 6.1 µg/kg
- Kd [4]: 5 nM
- pKa [9]: 9.78
- ED50 (Rattus norvegicus [5]): 1300 µg/kg
- ED50 (Rattus norvegicus [6]): 2.45 µg/kg
- Kb (Cavia porcellus [7]): 1.68 nM
- Kd [8]: 3.6 nM

SMILES: Cl.N=CN1C2CCC1CC(OC(=O)C(CO)c1ccccc1)C2 (centres undefined)
- Kb (Cavia porcellus [1]): 1.59 nM
- Kd [2]: 1.6 nM
- ED50 (Rattus norvegicus [3]): 3.5 µg/kg
- Kd [4]: 1.4 nM
- pKa [9]: 10.3
- ED50 (Rattus norvegicus [5]): > 10000 µg/kg
- ED50 (Rattus norvegicus [6]): 3.9 µg/kg
- Kb (Cavia porcellus [7]): 0.72 nM
- Kd [8]: 1.1 nM

SMILES: Cl.N=C(N)N1C2CC(OC(=O)C(CO)c3ccccc3)CC1C1OC12 (centres undefined)
- Kb (Cavia porcellus [1]): 16.4 nM
- Kd [2]: 23 nM
- ED50 (Rattus norvegicus [3]): 18.6 µg/kg
- Kd [4]: 4.5 nM
- pKa [9]: 10.8
- ED50 (Rattus norvegicus [5]): > 3000 µg/kg
- ED50 (Rattus norvegicus [6]): 18.8 µg/kg
- Kb (Cavia porcellus [7]): 5.18 nM
- Kd [8]: 7.5 nM

SMILES: CC(=N)N1C2CCC1CC(OC(=O)C(CO)c1ccccc1)C2.Cl (centres undefined)
- Kb (Cavia porcellus [1]): 3.17 nM
- Kd [2]: 10 nM
- ED50 (Rattus norvegicus [3]): 3.3 µg/kg
- Kd [4]: 3.1 nM
- pKa [9]: 10.9
- ED50 (Rattus norvegicus [5]): > 10000 µg/kg
- ED50 (Rattus norvegicus [6]): 6.2 µg/kg
- Kb (Cavia porcellus [7]): 1.61 nM
- Kd [8]: 2 nM

SMILES: Cl.N=C(N)N1C2CCC1CC(OC(=O)C(CO)c1ccccc1)C2 (centres undefined)
- Kb (Cavia porcellus [1]): 3.06 nM
- Kd [2]: 11 nM
- ED50 (Rattus norvegicus [3]): 9.8 µg/kg
- Kd [4]: 2.5 nM
- pKa [9]: 11.6
- ED50 (Rattus norvegicus [5]): > 3000 µg/kg
- ED50 (Rattus norvegicus [6]): 5.8 µg/kg
- Kb (Cavia porcellus [7]): 1.92 nM
- Kd [8]: 7 nM

SMILES: C[N+]1(C)[C@@H]2CC[C@H]1C[C@@H](OC(=O)C(CO)c1ccccc1)C2 (some centres undefined) [ATROPINE METHYLBROMIDE]
- Kb (Cavia porcellus [1]): 1.29 nM
- Kd [2]: 2.7 nM
- Kd [4]: 2.6 nM
- Kb (Cavia porcellus [7]): 0.71 nM

SMILES: CN1[C@@H]2CC[C@H]1C[C@@H](OC(=O)C(CO)c1ccccc1)C2 (some centres undefined) [ATROPINE]
- Kb (Cavia porcellus [1]): 0.66 nM
- ED50 (Rattus norvegicus [3]): 4.5 µg/kg
- ED50 (Rattus norvegicus [5]): 453 µg/kg
- ED50 (Rattus norvegicus [6]): 8.6 µg/kg
- Kb (Cavia porcellus [7]): 3.16 nM

SMILES: CN1[C@@H]2C[C@@H](OC(=O)[C@H](CO)c3ccccc3)C[C@H]1[C@@H]1O[C@@H]12 [SCOPOLAMINE]
- Kb (Cavia porcellus [1]): 0.17 nM
- ED50 (Rattus norvegicus [3]): 5.8 µg/kg
- ED50 (Rattus norvegicus [5]): 11 µg/kg
- ED50 (Rattus norvegicus [6]): 2.6 µg/kg
- Kb (Cavia porcellus [7]): 0.4 nM
